Assay outcomes deposited in PubChem BioAssay by several laboratories.
KCC2 mod: KCC2 (human) Cl- transport modulation; KCC2 cells, thallium flux FluoZin-2 fluorescence; Q9H2X9; B-score of Tl+ flux slope (higher = more flux/activation; lower = inhibition) at 10 µM; actives 2.2% (n = 190,000);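 active = thallium flux slope and its plate-corrected score both differing from the plate sample mean at a set confidence after two filtering rounds, in either direction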;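 also: slope of fluorescence scaled to starting intensity during 10 to 20 s after thallium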
KCNQ1 pot: potentiates or activates the human KCNQ1 potassium channel | P51787 | AID 2648 | actives 0.35% (n = 310,000) | CHO-K1 KCNQ1, thallium flux FluxOR fluorescence; active compounds read high | B-score at 10 µM;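 active = fluorescence ratio B-score, a plate-corrected score, at least three library SD, with initial intensity B-score within 5 SD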
Target sequence (P51787 whole entry, looked up): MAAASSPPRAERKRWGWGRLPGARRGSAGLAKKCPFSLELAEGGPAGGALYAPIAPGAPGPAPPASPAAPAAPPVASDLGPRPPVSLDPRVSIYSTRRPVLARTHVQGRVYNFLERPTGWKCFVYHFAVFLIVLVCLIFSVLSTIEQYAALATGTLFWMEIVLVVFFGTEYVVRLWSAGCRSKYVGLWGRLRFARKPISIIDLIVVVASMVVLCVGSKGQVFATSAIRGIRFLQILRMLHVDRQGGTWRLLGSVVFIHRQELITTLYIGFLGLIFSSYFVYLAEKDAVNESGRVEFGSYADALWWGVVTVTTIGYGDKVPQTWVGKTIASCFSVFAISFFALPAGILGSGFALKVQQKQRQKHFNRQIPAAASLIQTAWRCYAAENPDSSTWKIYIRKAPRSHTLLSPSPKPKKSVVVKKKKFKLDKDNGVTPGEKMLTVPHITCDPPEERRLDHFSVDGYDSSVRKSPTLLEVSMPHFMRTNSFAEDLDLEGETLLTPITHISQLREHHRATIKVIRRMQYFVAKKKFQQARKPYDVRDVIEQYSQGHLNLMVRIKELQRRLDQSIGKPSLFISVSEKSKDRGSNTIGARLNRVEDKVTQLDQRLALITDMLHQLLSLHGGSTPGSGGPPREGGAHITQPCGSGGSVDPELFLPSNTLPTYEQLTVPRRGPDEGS
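Assay system: CHO-K1 cells stably expressing KCNQ1; Medium: assay buffer with matched DMSO; Also added: K+/Tl+ depolarizing stimulus; Dosing: single dose; Timing: dye 90 min, compound 20 min, room temperature; Measured by: kinetic FluxOR thallium fluorescence, 10-s 1-Hz baseline, 110-s post-stimulus read; Read-out: peak-minus-minimum fluorescence over initial fluorescence, negative-control normalized, B-scored.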
KCNK3 inh: human KCNK3 channel inhibition, primary screen; B-score at 10 µM; CHO-KCNK3 thallium flux, FluxOR fluorescence; active compounds read low; AID 602410; O14649; actives 0.84% (n = 340,000);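 active = B-score under library mean minus 4 SD, starting fluorescence ratio at most library mean plus 5 SD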;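 also: more negative B-score means stronger inhibition of thallium flux through KCNK3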
hERG protect: shields human hERG channel from block by proarrhythmic agents; Q12809; CHO-hERG, FluxOR thallium flux, dofetilide IC70 present; activation (rescue from dofetilide block), less the hit threshold, % at 10 µM; actives 0.51% (n = 310,000);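 active = activation above the mean of controls blocked by dofetilide plus 5 SD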;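 also: thallium influx through hERG after potassium depolarization seen as dye fluorescence rise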
KCNQ1 inh: human KCNQ1 channel inhibition. P51787. CHO-K1 KCNQ1, FluxOR thallium flux fluorescence; active compounds read high. B-score at 10 µM. actives 1.3% (n = 310,000);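 active = compounds whose thallium flux B-score, printed positive for inhibition, exceeds three library SD while starting fluorescence stays within three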;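 also: channel opened by potassium depolarization with thallium stimulus after 20 min compound exposure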
KCNK9 inh: inhibitors of human KCNK9 two-pore domain potassium channel; AID 488922; actives 1.2% (n = 310,000); HEK293 KCNK9, FluxOR thallium flux fluorescence; active compounds read low; Q9NPC2; B-score at 10 µM;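 active = ratio B-score over 3 SD below the library mean, with starting fluorescence within 5 SD of its mean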;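 also: negative B-score means less thallium flux so channel inhibition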
KCC2 sec1: confirmation of human KCC2 transport modulators; shares compounds with KCC2 mod; normalised thallium flux (F/F0 slope) at 10 µM; HEK293-KCC2, thallium flux, FluoZin2 fluorescence; active compounds read high; actives 15% (n = 3,700);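 active = thallium flux slope above the same plate's solvent-only control mean plus 3 SD; inconclusive = the two replicate wells disagree; inactive = no significant difference from solvent-only control wells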
KCC2 bumet counter: thallium flux persisting under bumetanide in KCC2 cells, counter-screen secondary assay; shares compounds with KCC2 mod; HEK293-KCC2 + bumetanide/ouabain, thallium flux FluoZin2; active compounds read high; actives 49% (n = 3,700); normalized thallium flux at 10 µM; AID 1714;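 active = thallium entry rate above the same plate's blocked-transporter control wells by more than 3 SD; inconclusive = the two repeat wells disagree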;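 also: raw slope of fluorescence over initial fluorescence between 10 and 20 s after thallium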
KCC2 secondary2: confirmation of human KCC2 transport modulators; shares compounds with KCC2 mod; HEK293-KCC2, thallium flux FluoZin2 fluorescence; actives lie on both sides; F/F0 rise rate, 10–20 s post-thallium; normalized thallium flux at 10 µM; actives 23% (n = 3,700); AID 1715;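 active = thallium flux slope more than 3 SD above or below the plate's solvent-only control mean, mostly below; inconclusive = the two repeat wells disagreed; inactive = no significant shift from solvent-only controls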
HEK293 Tl flux: counter-screen for KCC2 modulators: effect in parental HEK293 cells. thallium flux FluoZin2, ouabain; baseline-ratio fluorescence slope, 10–20 s after thallium. shares compounds with KCC2 mod. actives 46% (n = 3,700). AID 1716. thallium flux rate (normalised fluorescence) at 10 µM;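 active = thallium flux rate significantly above the same plate's solvent-only control wells, beyond their mean plus 3 SD; inconclusive = the two replicate wells gave conflicting results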
KCC2 ouabain: modulates human KCC2 on retest with ouabain; actives 48% (n = 3,700); HEK293-KCC2, thallium flux FluoZin2 fluorescence; bidirectional: low = inhibitor, high = activator; raw Tl+ flux slope (below DMSO = inhibition, above = activation) at 10 µM; shares compounds with KCC2 mod; AID 1717;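 active = thallium flux slope beyond 3 SD from same-plate DMSO control mean in most replicates, usually higher, sometimes lower; inconclusive = repeat tests gave conflicting results; inactive = no significant difference from controls in most replicates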;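 also: slope of initial-normalized fluorescence between seconds 10 and 20 after thallium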
HEK293 Tl flux2: parental HEK flux effect, counter-screen 2; HEK293 parental, thallium flux FluoZin-2 fluorescence slope; thallium flux slope at 10 µM; shares compounds with KCC2 mod; actives 33% (n = 3,700);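 active = thallium flux slope above the same plate's solvent-control mean plus 3 SD in both duplicate wells; inconclusive = duplicate wells that disagreed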;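 also: run without ouabain in cells lacking the KCC2 cotransporter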
Of the large screens only hits and unclear results are named; the others gave an inactive call (follow-up assays come after a bar, where shown). A selection: hits, their analogues and other compounds. The true share with any hit is near 4.1%.

O=C(NCCC1=CCCCC1)C1CCN(S(=O)(=O)c2cnc[nH]2)CC1	none
Oc1c(I)cc(Cl)c2cccnc12	KCC2 mod 77 | KCC2 sec1 inactive | KCC2 bumet counter 0.1 | KCC2 secondary2 0.067 | HEK293 Tl flux 0.11 | KCC2 ouabain 0.11 | HEK293 Tl flux2 0.041
CCOC(=O)Cc1csc(NC(=S)NC(=O)CC(C)C)n1	KCC2 mod 8.8 | KCC2 sec1 inconclusive | KCC2 bumet counter 0.04 | KCC2 secondary2 inactive | HEK293 Tl flux 0.014 | KCC2 ouabain 0.036 | HEK293 Tl flux2 0.011
S=c1[nH]nc(C2CCCCC2)n1/N=C/c1cccs1	KCC2 mod 6.1 | KCC2 sec1 0.013 | KCC2 bumet counter 0.065 | KCC2 secondary2 inactive | HEK293 Tl flux 0.023 | KCC2 ouabain inconclusive | HEK293 Tl flux2 inconclusive
COC(=O)c1c(C)oc2ccc(N(C(=O)c3ccncc3)S(=O)(=O)c3ccc(C)cc3)cc12	none
CC(=O)Oc1c(S(=O)(=O)c2ccc(C)cc2)c(C)nn1C(C)(C)C	none
COc1ccc(C(NC(=O)CC(C)C)NC(=O)CC(C)C)cc1OC	none
CNC(=O)/C(C#N)=C/c1c(N2CCN(c3ccccc3)CC2)nc2c(C)cccn2c1=O	none (no result: KCC2 mod)
OCCC1CN(Cc2nc(-c3ccc(F)cc3)cs2)CCN1CCc1ccccc1 (stereo not drawn)	none
Cc1nc(NCc2cccnc2)c2c3c(sc2n1)CC(C)CC3 (stereo not drawn)	KCC2 mod 59, KCNQ1 pot 38, hERG protect 52 | KCC2 sec1 0.036 | KCC2 bumet counter 0.16 | KCC2 secondary2 0.038 | HEK293 Tl flux 0.097 | KCC2 ouabain 0.087 | HEK293 Tl flux2 0.034
Cc1sc2nc(CN3CCN(c4ccc(O)cc4)CC3)[nH]c(=O)c2c1C	none
c1cncc(-c2nnc(SCc3cccc4ccccc34)o2)c1	KCC2 mod -4.3 | KCC2 sec1 inactive | KCC2 bumet counter inactive | KCC2 secondary2 inactive | HEK293 Tl flux inactive | KCC2 ouabain inactive | HEK293 Tl flux2 inactive
CCc1cc(C(=O)N2CCCC(C(=O)c3ccc(OC)c(F)c3)C2)n(C)n1 (stereo not drawn)	none (no result: KCC2 mod)
CC1CCN(C(=O)c2ccc(SCc3ccccc3F)c([N+](=O)[O-])c2)CC1	KCC2 mod -3.38 | KCC2 sec1 inactive | KCC2 bumet counter inactive | KCC2 secondary2 0.0249 | HEK293 Tl flux inactive | KCC2 ouabain inconclusive | HEK293 Tl flux2 inactive
O=C(COC(=O)c1cc(-c2ccccc2)nc2ccccc12)Nc1ccc2c(c1)OCO2	none
O=C(NCc1ccc(Cl)cc1)c1n[nH]c([N+](=O)[O-])c1Cl	KCC2 mod -3.8, KCNQ1 inh 6 | KCC2 sec1 inactive | KCC2 bumet counter 0.0057 | KCC2 secondary2 inconclusive | HEK293 Tl flux inconclusive | KCC2 ouabain inactive | HEK293 Tl flux2 inactive
O=c1c2ccccc2sc2ccc(NCCCN3CCOCC3)cc12	none (no result: KCC2 mod)
CC1=CCCC(C)(C)C1/C=C/C(C)=N/NC(=O)c1ccncc1 (stereo not drawn)	KCC2 mod 5.29 | KCC2 sec1 inconclusive | KCC2 bumet counter 0.0459 | KCC2 secondary2 inactive | HEK293 Tl flux 0.0158 | KCC2 ouabain inconclusive | HEK293 Tl flux2 0.0123
O=C(C1=C[C@@H](c2ccc(Br)cc2)C[C@@H](OCc2ccc(CO)cc2)O1)N1CCN(Cc2ccccc2)CC1	none
Cc1csc(NC(=O)c2ccccc2)n1	none (no result: KCC2 mod)
CCCSc1oc(-c2ccco2)nc1S(=O)(=O)c1ccccc1	none
COc1ccc(OC)c(/C(O)=C/C(=O)C(=O)Nc2cc(C)ccc2OC)c1	KCC2 mod 4 | KCC2 sec1 inactive | KCC2 bumet counter 0.022 | KCC2 secondary2 inactive | HEK293 Tl flux 0.016 | KCC2 ouabain 0.027 | HEK293 Tl flux2 0.018
N#CCCn1cc(/C=C/C(=O)O)c(-c2ccc(F)cc2)n1	none
COC(=O)c1ccc(/C=C/c2c(-c3ccc(OC)cc3)oc3ccc(N4CCOCC4)cc23)cc1	none (no result: KCC2 mod)
O=C(C1CCCCC1)N1CCCC(c2nc3c(nnn3Cc3ccccc3)c(=O)[nH]2)C1 (stereo not drawn)	none (no result: KCC2 mod) | KCC2 sec1 inactive | KCC2 bumet counter inconclusive | KCC2 secondary2 0.026 | HEK293 Tl flux 0.0061 | KCC2 ouabain 0.016 | HEK293 Tl flux2 inconclusive
CC(=O)c1cccc(NC(=S)NC(=O)c2ccc(C)cc2Cl)c1	KCC2 mod 21.1 | KCC2 sec1 inactive | KCC2 bumet counter 0.0619 | KCC2 secondary2 inconclusive | HEK293 Tl flux 0.0186 | KCC2 ouabain 0.0359 | HEK293 Tl flux2 0.0186
CCOc1ccccc1C(=O)NC1CC2CCCC(C1)N2Cc1nnnn1Cc1ccco1 (stereo not drawn)	KCC2 mod -4, hERG protect 22 | KCC2 sec1 inactive | KCC2 bumet counter inactive | KCC2 secondary2 inactive | HEK293 Tl flux inactive | KCC2 ouabain inconclusive | HEK293 Tl flux2 inactive
CC(=O)c1cccc(NC(=S)NC(=O)Cc2ccccc2)c1	KCC2 mod 6.17 | KCC2 sec1 inactive | KCC2 bumet counter 0.00914 | KCC2 secondary2 inconclusive | HEK293 Tl flux 0.0103 | KCC2 ouabain inactive | HEK293 Tl flux2 inconclusive
Oc1c(C=Nc2ccc(Cl)cn2)sc2ccccc12	none
Cc1nn(CC(=O)O)c2ccccc12	KCC2 mod 6.6 | KCC2 sec1 inactive | KCC2 bumet counter inactive | KCC2 secondary2 inactive | HEK293 Tl flux inactive | KCC2 ouabain inactive | HEK293 Tl flux2 inactive
COc1ccc([N+](=O)[O-])cc1NC(=O)CSCc1ccc(Br)cc1	none
Cc1nn(C)c(C(=O)NNC(=S)NCc2ccccc2)c1Cl	none (no result: KCC2 mod)
CCC1=NN=C(c2ccc(F)cc2)C(c2c[nH]c3ccccc23)N1O (stereo not drawn)	none
